TDP2 absorb: TDP2 (human) inhibition, absorbance primary screen; AID 720702; recombinant TDP2, T5PNP hydrolysis, p-nitrophenol absorbance 415 nm; inhibition, % at 12.8 µM; 0.34% of 370,000 active; O95551;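 active = inhibition above the mean of all tested compounds plus 3 SD, set per campaign, cut at about 25% in these data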;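 note: 0% = DMSO with enzyme and 100% = buffer with substrate but no TDP2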
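Incubation: 2 h at 37 °C; Test system: recombinant human TDP2; Quantity: enzyme 120 nM; Read-out basis: percent inhibition; Medium: 50 mM Tris-HCl pH 7.5 with Mg2+, KCl, DTT, BSA; Repeats: single replicate; Compound: 12.8 µM single point, 1% DMSO; Signal: epi absorbance; Reagent: 5 mM T5PNP chromogenic substrate; Benchmarks: no-enzyme high, DMSO-plus-enzyme low.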
UHRF1 MBD2 ctr: human UHRF1 methylated DNA binding inhibitors; inhibition, % at 4.4 µM; 0.75% of 370,000 active; UHRF1 binding to methylated oligo, TR-FRET; in the data active = inhibition above about 21%;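 note: UHRF1 SRA domain binding a hemimethylated CpG hairpin DNA probe; 0% = median of test compound wells and 100% = reference inhibitor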
LEDGF integ inh: blocks HIV-1 LEDGF/p75-dependent DNA integration; TR-FRET IN-LEDGF/p75 DNA integration, Eu/Cy5; inhibition, % at 3.7 µM; 0.64% of 370,000 active;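 active = inhibition above the screen-wide mean plus 3 SD, cut at about 13% in these data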;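 note: signal is the Cy5 over europium emission ratio at 671 and 618 nm; 0% = plate median of compound wells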
PRMT1 inh: blocks human protein arginine methyltransferase 1; recombinant PRMT1, activity-based probe fluorescence polarization; Q99873; inhibition, % at 2.79 µM; AID 652257; 1.3% of 370,000 active;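 active = inhibition above about 21% made by adding two undisclosed values, limit read from the data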
Target sequence (Q99873 whole entry, looked up): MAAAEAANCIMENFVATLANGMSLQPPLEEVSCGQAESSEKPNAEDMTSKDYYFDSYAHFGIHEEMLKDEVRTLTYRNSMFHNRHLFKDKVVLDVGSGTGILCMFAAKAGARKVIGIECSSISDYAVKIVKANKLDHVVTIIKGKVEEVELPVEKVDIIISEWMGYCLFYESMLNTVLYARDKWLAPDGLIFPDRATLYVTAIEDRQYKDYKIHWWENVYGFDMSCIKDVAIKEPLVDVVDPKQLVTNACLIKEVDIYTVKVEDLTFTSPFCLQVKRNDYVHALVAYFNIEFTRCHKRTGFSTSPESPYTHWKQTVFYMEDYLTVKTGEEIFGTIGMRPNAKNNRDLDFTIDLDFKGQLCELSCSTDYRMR
SIAE primary: inhibitors of human sialic acid acetylesterase SIAE. Q9HAT2. SIAE FP-Rh probe binding, fluorescence polarization. inhibition, % at 9.66 µM. 0.69% of 370,000 active. AID 1053197;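 active = inhibition above a cutoff: mean of compounds within the control limits plus 3 SD of those, cut at about 17% in these data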;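 note: 0% = plate median of compound wells and 100% = probe without SIAE protein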
MBD2 DNA inh: inhibitors of human MBD2 binding to methylated oligonucleotide. TR-FRET. AID 686964. inhibition, % at 4.4 µM. 0.31% of 370,000 active. Q9UBB5; in the data active = inhibition above about 13%
PRMT1 inh conf: confirmation of human PRMT1 inhibitors; recombinant His-PRMT1, activity-based probe fluorescence polarization; AID 687036; 42% of 3,300 active; shares compounds with PRMT1 inh; inhibition, % at 2.79 µM;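 active = mean inhibition across replicates above the hit cutoff derived for the earlier primary screen, cut at about 22% in these data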
Starred values were filed as active, the others as inactive; nt = no result shown. In the library only some 3.3% were active in any assay of this set; here they are far more common.

SMILES	TDP2 absorb	UHRF1 MBD2 ctr	LEDGF integ inh	PRMT1 inh	SIAE primary	MBD2 DNA inh	PRMT1 inh conf
O=C(/C=C/c1ccco1)Nc1ccc(S(=O)(=O)N2CCOCC2)cc1	-2	-2	0	1	-2	0	nt
O=C(NCCc1ccccc1)OCc1cn(Cc2ccc(F)c(F)c2)nn1	-1	2	1	3	0	1	nt
Cc1ccc(NCCC(=O)c2cccc([N+](=O)[O-])c2)c(C)c1	4	-1	-2	37*	0	1	40*
CN(C)S(=O)(=O)c1cccc(C(=O)C2=C3SC=C(c4ccccc4)N3CC2)c1	2	-5	3	26*	-9	0	28*
O=C(CN1CC[n+]2c(-c3cccs3)csc21)c1ccc(-c2ccccc2)cc1	-4	-2	0	32*	-1	-1	40*
COc1ccc(OCc2cc(C(=O)N3CCCC(OC)C3)no2)c2ccccc12 (stereo not given)	-7	3	-5	2	7	-1	nt
O=C(NCc1ccco1)c1cc2nc(-c3cccs3)cc(C(F)(F)F)n2n1	-11	-4	7	34*	-5	-4	2
Cc1ccc(N2C(=O)CC(SCC(=O)Nc3ccc(S(N)(=O)=O)cc3)C2=O)cc1 (stereo not given)	5	-4	0	53*	3	-6	66*
O=C(CSc1nccn(-c2ccc(Br)cc2)c1=O)Nc1ccccc1F	6	-2	4	46*	-17	-2	17
Cc1ccc(-n2ccnc(SCC(=O)NC3CCCCC3)c2=O)cc1F	1	-5	3	26*	-2	-4	7
O=C(CCl)NCCNC(=O)c1cc(OCC(F)(F)F)ccc1OCC(F)(F)F	-1	3	-3	2	-2	4	nt
O=C(COc1ccccc1)Nc1ccc(S(=O)(=O)Nc2ccccn2)cc1	-4	3	-3	32*	6	4	13
CCOC(=O)CSc1nnc(-c2ccccc2)o1	-2	-1	1	0	-10	-3	nt
Cc1ccc(CN(Cc2cc3cc4c(cc3[nH]c2=O)OCCO4)Cc2nnnn2Cc2ccco2)cc1	-10	3	17*	43*	6	0	13
CCN1C(=O)CC(SC2CC(=O)N(CC)C2=O)C1=O (stereo not given)	-9	2	-7	33*	6	0	27*
COc1ccccc1CN(Cc1cc2c(C)ccc(C)c2[nH]c1=O)Cc1nnnn1Cc1ccco1	-16	7	9	37*	-5	1	6
Nc1sccc1C(=O)NCc1ccccc1	-1	3	0	34*	-13	8	16
Cc1cccc(CCNC(=O)c2ccc3c(c2)ncn3C2CCCCC2)c1	1	3	2	1	-4	-4	nt
CCC[C@H]1[C@@H](NC(=O)c2ccc(Cl)c(C(F)(F)F)c2)CC[C@@]23CCCN2C(=O)CCC[C@@H]13	2	-1	-2	2	3	2	nt
CC(=O)c1ccc(S(=O)(=O)N2CCn3cccc3C2C)cc1 (stereo not given)	11	0	0	4	1	5	nt
Cc1ccc(N2CC(C(=O)OCC(=O)c3ccc([N+](=O)[O-])cc3)CC2=O)cc1 (stereo not given)	-9	-4	1	29*	1	2	48*
COc1ccc(Cn2cc(CN3[C@@H](C)COc4cc(Br)ccc4S3(=O)=O)nn2)cc1	-10	2	-4	2	7	2	nt
C/C(=N\Nc1ccc(Cl)c(C(=O)O)c1)c1ccc[nH]1	-6	23*	7	32*	10	5	5
COc1ccc(C(=O)NN2C(=O)C3C4C=CC(O4)C3C2=O)cc1 (stereo not given)	6	2	0	49*	0	2	11
O=C(NCc1ccc(C(F)(F)F)cc1)c1ccc(-c2ccc(F)c(F)c2)c2ccoc12	7	1	-6	4	-17	1	nt
SMILES	TDP2 absorb	UHRF1 MBD2 ctr	LEDGF integ inh	PRMT1 inh	SIAE primary	MBD2 DNA inh	PRMT1 inh conf
CCN(CC)C(=O)Oc1ccc2c(c1)O/C(=C\c1ccco1)C2=O	-6	5	2	16	-4	4	nt
Cc1ccc(S(=O)(=O)C/N=C(/NC(=S)N(c2ccccc2)c2ccccc2)c2ccccc2)cc1	0	-2	-1	28*	-6	-2	27*
Brc1ccc2nc(-c3ccco3)c(Cc3ccccc3)n2c1	-20	10	2	42*	-4	10	15
CC(=O)Nc1cc(-c2ccc(N3CCN(C)CC3)cc2)cn2c(-c3ccccc3)cnc12	-4	-4	1	-2	13	-1	nt
Oc1ccc(/C=N/N(c2ccccc2)c2ccccc2)cc1O	-7	1	2	18	2	3	nt
COc1cc(NC(=O)CCCOc2ccc(Cl)cc2Cl)c(C(=O)O)cc1OC	7	1	2	3	-1	9	nt
O=C(CSc1nnc(COc2ccc(Cl)cc2)n1Cc1ccco1)Nc1cccc2ccccc12	-16	1	3	1	-16	-6	nt
Cc1ccc(-c2n[nH]c(=S)n2/N=C/c2ccc(C)s2)cc1	-7	-1	0	17	1	-3	nt
COCC(=O)Nc1ccccc1-c1ccccc1	-10	1	10	-5	4	-5	nt
c1ccc2[nH]c3cc4ncnc4cc3nc2c1	-4	-18	3	59*	2	-12	61*
Cc1onc(C(=O)N2CCN(C(c3ccc(Cl)cc3)c3ccc(Cl)cc3)CC2)c1[N+](=O)[O-]	7	0	1	1	6	-2	nt
O=C(CCc1ccccc1)N[C@H]1/C(=N/O)CCC[C@]12C(=O)N(Cc1ccccc1)c1ccccc12	0	9	4	2	7	8	nt
Cc1ccc(C2CC2c2n[nH]c(=S)n2-c2ccc(Cl)cc2)cc1 (stereo not given)	-13	-3	3	27*	6	-4	11
COc1cccc(/C=N/n2c(N)nc3ccccc32)c1OC	-4	-2	0	3	-6	5	nt
COc1cccc(C2CC(=O)N3CN(c4cccc(Cl)c4C)CSC3=C2C#N)c1OC (stereo not given)	-3	0	5	29*	7	0	54*
CN1/C(=C/C(=O)C2CCC2)Sc2ccccc21	-8	-3	6	63*	-5	-1	2
O=C(NCc1n[nH]c(=S)n1-c1cccc(C(F)(F)F)c1)c1ccc(S(=O)(=O)N2CCCCC2)cc1	-11	3	5	28*	-4	1	8
CC1(c2nnnn2C2CCCCC2)CCCC(=O)N1CCc1ccc(O)cc1 (stereo not given)	-2	1	-1	-1	2	-4	nt
